Legend:
[1] = Molar concentration required to give a sensitizer enhancement ratio of 1.6 in hypoxic […] (V79) cells.; format: functional, Cricetulus griseus
How it was run: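 Hypoxic Chinese hamster V79-379A cells irradiated in vitro with compound present; C1.6 = molar concentration of compound giving a sensitizer enhancement ratio of 1.6.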

[2] = Differential toxicity expressed as the ratio of C50 (air) to C50 (nitrogen); format: functional
How it was run: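 Differential toxicity = C50(air)/C50(N2), with each C50 from the MTT assay on V79-379A cells under air or nitrogen; mean of at least three experiments.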

[3] = tested on: V79-379A (Chinese hamster lung fibroblasts); assay: Cytotoxicity in air (MMT assay).
[4] = tested on: V79-379A (Chinese hamster lung fibroblasts); assay: Cytotoxicity in nitrogen (MMT assay).
[5] = Compound was tested for persistent physical or behavioral effects in C3H/He mice; format: functional, Mus musculus
How it was run: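 Toxicity screen in C3H/He mice: single injection as PBS (pH 7.3) solution or suspension, 0.5 or 1.0 mL per 25 g body weight, doses raised until solubility or toxicity limited; animals watched for acute, severe or persistent physical or behavioural changes (e.g. piloerection, respiration rate, locomotor activity for about 1 h).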

| Structure (SMILES) | C1.6 [1] [mM] | d tox [2] | C50 [3] [mM] | C50 [4] [mM] | Max dose [5] [mM/kg] |
| --- | --- | --- | --- | --- | --- |
| C=CCNC(=O)/C=C/c1ccc([N+](=O)[O-])o1 | 0.03 | 2.4 | 0.06 | 0.025 |  |
| O=C(NCC1CO1)c1ccc([N+](=O)[O-])o1 (configuration not stated) | 0.02 | 1 | 0.05 | 0.05 | 50 |
| C=CCNC(=O)c1cc([N+](=O)[O-])oc1C | 0.075 | 0.4 | 0.35 | 0.8 |  |
| Br.NC(=O)N/N=C/c1ccc([N+](=O)[O-])o1 | 0.05 | 8.5 | 1.7 | 0.2 |  |
| C[C@@H]1[C@H](C)N1CC(O)CNC(=O)C1OC1c1ccc([N+](=O)[O-])o1 (some centres not stated) | 0.025 | 1 | 0.012 | 0.012 |  |
| C=CCOC(=O)c1ccc([N+](=O)[O-])o1 | 0.05 | 4 | 0.1 | 0.025 |  |
| O=[N+]([O-])c1nccn1CC(O)CN1CC1 (configuration not stated) | 0.1 | 66.6 | 0.3 | 0.0045 |  |
| O=C(/C=C/c1ccc([N+](=O)[O-])o1)NCC1CO1 (configuration not stated) | 0.008 | 3 | 0.03 | 0.01 | 25 |
| CC1(C)CN1CC(O)CNC(=O)c1ccc([N+](=O)[O-])o1 (configuration not stated) | 0.04 | 2 | 0.15 | 0.075 |  |
| C[C@@H]1[C@H](C)N1CC(O)CNC(=O)/C=C/c1ccc([N+](=O)[O-])o1 (some centres not stated) | 0.035 | 1.8 | 0.07 | 0.04 |  |
| C=CCNC(=O)c1ccc([N+](=O)[O-])o1 | 0.05 | 1.8 | 0.08 | 0.045 |  |
| Br.C[C@H](Br)[C@H](C)NCC(O)CNC(=O)c1ccc([N+](=O)[O-])o1 (some centres not stated) | 0.03 | 5.6 | 0.14 | 0.025 |  |
| COCC(O)Cn1ccnc1[N+](=O)[O-] (configuration not stated) [MISONIDAZOLE] | 0.3 | 11.3 | 45 | 4 |  |
| CC1(C)CN1CC(O)CNC(=O)/C=C/c1ccc([N+](=O)[O-])o1 (configuration not stated) | 0.008 | 4.5 | 0.045 | 0.01 |  |
| Br.O=[N+]([O-])c1nccn1CC(O)CNCCBr (configuration not stated) | 0.1 | 25.6 | 2.3 | 0.09 |  |
| C=CCNC(=O)c1cc([N+](=O)[O-])c(C)o1 |  | 0.5 | 0.015 | 0.03 |  |
| CC(C)(CO)NC(=O)c1ccc([N+](=O)[O-])o1 | 0.05 | 2.1 | 0.25 | 0.12 | 100 |
| CC1(C)CN1C(=O)c1ccc([N+](=O)[O-])o1 | 0.1 | 1 | 0.18 | 0.18 |  |
| C[C@@H]1[C@H](C)N1CC(O)CNC(=O)c1ccc([N+](=O)[O-])o1 (some centres not stated) | 0.05 | 3 | 0.06 | 0.02 |  |
| Cc1oc([N+](=O)[O-])cc1C(=O)NCC1CO1 (configuration not stated) | 0.04 | 1 | 0.1 | 0.1 |  |

Reference: ChEMBL document CHEMBL1125078, “Synthesis and evaluation of novel electrophilic nitrofuran carboxamides and carboxylates as radiosensitizers and bioreductively activated cytotoxins” (1990)
